Tested on: HFD-induced obese mice
Experiment: HFD-induced obese mice
Type: in vivo, C57BL/6J male mice
Conditions: HFD-fed mice
Outline: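 Male C57BL/6J mice, 5 weeks old, SPF, 12 h light/dark cycle, were fed high-fat diet. After 10 weeks they were randomised to daily gavage with vehicle, test compound (25 or 50 mg/kg) or reference ACC inhibitor (50 mg/kg) to week 22, with food intake and weight recorded weekly. Liver read-outs: H&E, Oil red O, sirius red, F4/80 immunofluorescence, α-SMA IHC, qPCR (ΔΔCt, 18S) and Western blot (β-actin).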

Cc1nc2ccc(C(=O)N3CCC4(CC3)CC(=O)c3c(cnn3C(C)C)C4)cc2[nH]1 [PF-05175157] was tested, and the “activation of macrophages (liver F4/80)” value (50 mg/kg ig daily) was “failed to prevent” and the “Col1a1 gene expression and collagen accumulation in the liver” value (ig daily, sirius red staining) was “not observed”.

— PMC7468331 (Acta Pharmacologica Sinica, 2019)
